# Results collected from several papers.
# Compare with care: the assays were run in different laboratories.
# Target: Serine/threonine-protein kinase 16 (STK16, Homo sapiens, UniProt O75716)
Compound,effect on,mode,technique,concentration,endpoint,result
Nc1cnc(N2CCc3cc(S(=O)(=O)Nc4c(F)cc(Cl)cc4F)cc(N4CCCC4=O)c32)nc1,cell-free assay,,competition with immobilised ligand,1 µM,remaining binding,100%
Cc1ccc(C(=O)Nc2ccc(CN3CCN(C)CC3)c(C(F)(F)F)c2)cc1C#Cc1cnc2cccnn12,enzyme activity,inhibitor,,23.5 nM,remaining activity,94%
CCCCNc1ncc2c(-c3ccc(F)cc3)nn(C[C@H]3CC[C@H](N)CC3)c2n1,target engagement in cells,inhibitor,chemoproteomics,20 mM,inhibition,56.4%
Oc1cccc(-c2nc(N3CCOCC3)c3oc4ncccc4c3n2)c1,cell-free assay,,,0.5 µM,remaining signal,91.7%
O=C(O)c1cc(-c2ccc(C3CCNCC3)cc2)c2ccc(-c3ccc(C(F)(F)F)cc3)cc2c1,cell-free assay,,competition with immobilised ligand,1 µM,remaining binding,100%
N#CCCc1ccc2c(c1)-c1[nH]c3ccc([N+](=O)[O-])cc3c1CC(=O)N2,cell-free assay,,,0.5 µM,remaining signal,87%
O=C(Nc1cnn(-c2csc(C(=O)NC3COC3)c2)c1)Nc1c(F)cccc1Cl,enzyme activity,inhibitor,,5 µM,remaining activity,107%
CS(=O)(=O)N1CCCC(NC(=O)[C@H](CCC2CCCCC2)NC(=O)c2ccc(CNc3ncnc4c3nnn4-c3ccccc3)cc2)C1 (stereo partly shown),cell-free assay,,competition with immobilised ligand,0.1 µM,remaining binding,100%
Nc1ncnc2occ(-c3ccc(NC(=O)Nc4cc(C(F)(F)F)ccc4F)cc3)c12,cell-free assay,inhibitor,,20 µM,remaining signal,84%
CC(C)(O)[C@H]1CC[C@H](Nc2ccc3ncc(-c4cccc(C(F)(F)F)c4)n3n2)CC1,enzyme activity,inhibitor,,1 µM,remaining activity,78.7%
Cn1cncc1C1=CN(c2ncnc3[nH]cnc23)CCS1,enzyme activity,inhibitor,radiometric,50 nM,inhibition,22%
CN(C)C(=O)Cn1cc(-c2nc(C3(c4ccc(-c5cnc(N)nc5)cc4)CC3)no2)cn1,cell-free assay,,competition with immobilised ligand,1 µM,remaining binding,100%
FC(F)(F)Oc1cccc(-c2cnc3ccc(-c4ccncc4)nn23)c1,enzyme activity,inhibitor,radiometric,5 µM,activity vs control,118%
O=C1Nc2ccc(Cl)cc2C1=Cc1cc(Cl)c(O)c(Cl)c1,cell-free assay,,,0.5 µM,remaining signal,90.2%
CCS(=O)(=O)c1cc2cc(C[C@@](O)(CC(C)(C)c3ccc(F)cc3C(N)=O)C(F)(F)F)[nH]c2cn1,cell-free assay,,competition with immobilised ligand,1 µM,remaining binding,91%
COc1cc(-c2cc(-c3ccc(N4CCNCC4)cc3)cnc2C)cc(OC)c1OC,enzyme activity,inhibitor,,0.1 µM,inhibition,4%
CC(=O)Nc1c(C(C)=O)c(=O)n(C)c2nc(-c3ccc(Cl)cc3Cl)c(-c3ccc(Cl)cc3)cc12,cell-free assay,,competition with immobilised ligand,1 µM,remaining binding,100%
COc1cc(Nc2cnc(C#N)c(O[C@H](C)CN(C)C)n2)ncc1-c1cnn(C)c1,enzyme activity,inhibitor,radiometric,10 µM,remaining activity,91%
Cn1cnc(Br)c1C1=CN(c2ncnc3[nH]cnc23)CCS1,enzyme activity,inhibitor,radiometric,50 nM,inhibition,38.5%
